# The entries come from a sample that favours hits as a whole.
# Fibroblast inh: blocks proliferation of human lung fibroblasts. LL 47 human lung fibroblast viability, ATP luminescence; active compounds read low. viability, % at 10 µM. actives 1.1% (n = 85,000);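 active = viability at or below 50% in the single dose screen; inactive = viability above 50%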;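 note: compound exposure lasted 72 h before the ATP readout; 100% = median luminescence of untreated cell-only wells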
#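 Signal: luminescent ATP detection, CellTiter-Glo; assay system: LL 47 human lung fibroblasts; input: 1,150 cells/well; incubation: overnight cell rest, 72 h compound treatment at 37 °C; measure: % viability versus median cells-only luminescence; medium: IMEM growth medium with 15% fetal bovine serum; dosing: compound addition at 0.1% DMSO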
# bCat KO growth: beta-catenin-lacking colon tumor cell growth suppression. AID 818. viability, % at 10 µM. HCT116 beta-catenin knockout viability, CellTiter-Glo, 60 h; active compounds read low. actives 1.5% (n = 140,000);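 active = viability at or under a set limit, the compound median less 4 SD, cut at about 6% in these data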;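 note: 0% = Hyamine 1622 control at 20 µM and 100% = untreated cell control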
# H69AR growth 86K: blocks growth of human H69AR lung tumor cells. H69AR lung tumor viability, ATP luminescence, 72 h; active compounds read low. viability, % at 10 µM. actives 6% (n = 85,000). AID 598;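 active = viability at or below 40%; inactive = viability above 40%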;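 note: multidrug resistant small cell line overexpressing MRP-1 efflux transporter; 100% = mean luminescence of untreated control wells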
# HUVEC inhibit: human endothelial cell proliferation inhibition | HUVEC proliferation, CellTiter-Glo luminescence, 72 h; active compounds read low | viability, % at 10 µM (by protocol) | actives 1.1% (n = 86,000);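 active = viability at or below 30%; inactive = viability above 30%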;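 note: 100% = median luminescence of DMSO-only cell control wells on each plate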
# PTEN del growth: suppresses growth of cells with PTEN deletion | actives 1.2% (n = 140,000) | HCT116 PTEN-null viability, CellTiter-Glo, 60 h; active compounds read low | viability, % at 10 µM;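 active = viability at or below a set limit, 4 SD under the median of all tested compounds, cut at about 3.7% in these data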;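 note: PTEN knockout HCT116 line with beta catenin targeted HCT116 as companion control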
# * = called active by the depositor; · = not tested or not shown.
SMILES,Fibroblast inh,bCat KO growth,H69AR growth 86K,HUVEC inhibit,PTEN del growth
COc1ccc(/C=N/NC(=O)c2cccc(NC(=O)c3ccccc3)c2)c(C(=O)O)c1OC,·,98.5,·,·,96.4
CCOC(=O)c1cccc(NC(=O)CSc2nc3cccnc3n2C)c1,100.7,58.6,81.8,97.4,65.5
CCOc1cc2[nH]c(=S)n(CCc3ccc(OC)c(OC)c3)c(=O)c2cc1OCC,17.1*,19.6,3.0*,16.3*,35.7
Cc1ccnc(N2C(=O)c3cccc4c([N+](=O)[O-])ccc(c34)C2=O)c1,·,1.2*,·,·,1.3*
COc1ccccc1NC(=O)N(Cc1ccco1)Cc1cc2cc(C)cc(C)c2[nH]c1=O,105.0,30.7,18.6*,60.5,29.9
CC(C)(C)NC(=O)CSc1ccc(C(C)(C)C)cc1,102.1,83.1,89.3,90.7,96.5
Cc1ccc(S(=O)(=O)c2c(C(=O)c3ccccc3)cnc3cc4c(cc23)OCCO4)cc1,·,40.3,·,·,30.5
O=C(/C=C/c1ccc(Br)cc1)c1ccco1,·,1.0*,·,·,0.8*
CC1=CC(=O)C(C(C)C)=C/C1=N/OC(=O)c1cccc([N+](=O)[O-])c1,86.5,51.5,32.6*,104.1,60.1
O=C(c1ccco1)N1CCN(c2ncnc3c2[nH]c2ccccc23)CC1,92.5,61.4,44.6,84.4,62.0
Cc1cc(/C=C2/SC(=O)NC2=O)c(C)n1-c1ccc(N2CCOCC2)cc1,·,79.2,·,·,72.9
Cc1cc(-n2nc(C)cc2C)n2nc(C)c(-c3ccc(Cl)cc3)c2n1,46.4*,16.1,44.3,82.7,21.9
CCCS(=O)(=O)c1c(S(=O)(=O)CCC)c2c3ccccc3ccn2c1C(=O)OC,83.5,40.6,26.7*,74.0,49.3
COc1cc(C)c(Cl)cc1S(=O)(=O)n1cnc(C)c1,92.0,101.4,86.0,88.2,101.7
O=C(CCNc1cc(Cl)cc(Cl)c1)c1ccco1,100.3,12.1,83.2,90.2,55.0
CCOC(=O)C1CCN(CC(=O)Nc2cc(C)nn2-c2nc3ccccc3s2)CC1,94.4,75.3,27.8*,72.9,79.2
CC(C)NC(=O)Cn1nnc(-c2ccc(Cl)cc2)n1,·,92.5,·,·,101.1
Cc1cnc(C(=O)OCC(=O)N(C(C)C)C(C)C)cn1,99.9,100.8,98.7,96.5,94.3
Cc1cc(NC(=O)CSc2nc(-c3cccs3)cc(C(F)(F)F)n2)no1,53.0,21.3,29.1*,41.6,18.3
COc1ccc(OCCn2nnc(-c3ccc(Cl)cc3)n2)cc1,·,96.2,·,·,99.0
CCN1CCN(C(=S)NCC(C)C)CC1,·,95.8,·,·,95.3
O=C(CSc1nnc(C2CC2)n1-c1ccccc1)Nc1ccc(N2CCOCC2)cc1,103.5,90.8,90.7,99.1,103.0
Cc1cccc(Nc2nc(-c3ccc4c(c3)OCCO4)cs2)c1,114.1,74.2,22.1*,73.2,80.4
Cn1cccc1C(C(=O)NC1CCCCC1)N(C(=O)Cc1cccs1)c1ccc2c(c1)OCO2 (stereo not given),80.5,100.0,28.3*,85.4,101.4
O=C(c1nnc(Cc2ccc(Cl)cc2)o1)N1CCc2ccccc2C1,106.1,1.1*,105.2,109.0,0.6*
SMILES,Fibroblast inh,bCat KO growth,H69AR growth 86K,HUVEC inhibit,PTEN del growth
O=C(Cc1ccc(Cl)cc1)NN1C(=O)c2ccccc2C1=O,·,98.8,·,·,111.5
c1ccc2c(c1)c1ccccc1n1c(-c3ccc4c(c3)OCO4)nnc21,·,93.4,·,·,85.0
Cn1cc(C(=O)c2ccc(Cl)cc2Cl)cc1C(=O)N/N=C(\N)COc1ccc(Cl)cc1Cl,68.0,13.9,18.2*,62.3,18.4
CCOC(=O)N1CCC(NC(=O)CNS(=O)(=O)c2ccc(Br)s2)CC1,89.7,86.3,23.1*,73.8,81.1
Nc1cc(Br)c(N)c(Br)c1,97.3,93.5,23.0*,92.4,98.5
CCCCCCC(=O)N1CCC(c2nc3c(nnn3Cc3ccccc3Cl)c(=O)[nH]2)CC1,96.1,58.1,34.3*,84.4,56.9
CCOC(=O)c1[nH]c2c(c1C)C(=O)CC(c1ccco1)C2 (stereo not given),58.8,9.6,41.3,39.8,11.8
Cn1c(=O)c2c(nc(Br)n2CC(=O)C23CC4CC(CC(C4)C2)C3)n(C)c1=O,97.8,68.6,32.3*,81.8,75.5
C=CCn1c(SCC(=O)c2c(N)n(C)c(=O)n(C)c2=O)nc2sc(C)c(C)c2c1=O,·,98.6,·,·,94.0
COc1nc(Nc2ccc(O)cc2)nc(OC(C(F)(F)F)C(F)(F)F)n1,91.8,85.4,87.1,95.1,74.8
CCn1c(C)nc([N+](=O)[O-])c1Sc1ccc(F)cc1,·,76.2,·,·,71.0
CC1CC(C)CN(CC(=O)N2CCCc3c2c(=O)oc2ccc(OCc4ccccc4)cc32)C1 (stereo not given),94.6,3.5*,90.1,80.3,12.9
O=C(CCCOc1ccc(Cl)cc1Cl)N/N=C/c1ccccc1O,·,4.6*,·,·,8.7
COC(=O)[C@@H]1CC[C@H](C)[C@@H](c2ccc(C)cc2)N1C(=O)c1ccc(/C=N/O[C@@H](C)CN2CCCCc3nc(C)c(C)cc32)cc1,·,5.9*,·,·,11.8
COC(=O)c1sc(N2C(=O)c3oc4ccccc4c(=O)c3C2c2cccs2)nc1C (stereo not given),·,65.3,·,·,46.8
Fc1ccc(-c2cc(C(F)(F)F)nc(NCc3cccs3)n2)cc1,·,71.6,·,·,75.7
CCOC(=O)N1CCC(NC(=O)c2cc(C)c3c(C)nn(-c4ccccc4)c3n2)CC1,95.3,100.2,21.8*,85.3,103.6
COc1ccc(C2(CNC(=O)/C=C\c3ccco3)CCCC2)cc1OC,·,93.8,·,·,93.2
CCCn1c(=N)n(CC(O)COc2cccc(C)c2)c2ccccc21 (stereo not given),83.6,2.6*,44.6,87.3,3.2*
COCCNC(=O)c1cc(-c2ccccc2OC)on1,95.1,60.4,36.3*,90.4,57.8
COCCCN1C(=O)c2[nH]nc(-c3ccccc3O)c2C1c1cccc(Cl)c1 (stereo not given),64.8,20.4,2.9*,80.1,25.4
NC(=O)c1nsnc1-c1ccccc1O,·,91.5,·,·,95.9
Cc1cccc(N=C2NN=C(c3c(C)[nH]c4ccccc34)CS2)c1,·,2.7*,·,·,4.1
CCOc1cc(C(=O)OCC(=O)Nc2cc(C)on2)cc(OCC)c1OCC,108.1,89.9,79.3,69.1,97.5
Oc1ccc(Br)cc1-c1nc2cnccn2c1NC1CCCC1,74.6,1.3*,47.2,80.4,1.9*
COc1cc(/C=C/C(=O)Nc2ccc(N3CCCCC3)c(S(=O)(=O)Nc3ccccc3Cl)c2)cc(OC)c1OC,·,85.2,·,·,83.7
CCOC(=O)c1[nH]c(C)c(C(=O)NCc2ccc(C)cc2)c1C,96.6,91.4,90.8,58.5,67.8
FC(F)(F)c1nc(-c2cccs2)ncc1-c1nnnn1-c1ccc(Cl)cc1,·,30.6,·,·,29.6
CCOc1ccccc1C1C(C(=O)Nc2ccccc2OC)=C(C)Nc2nnnn21 (stereo not given),97.1,88.6,87.9,94.5,94.8
